Tests used:
[1] = target: Protein kinase C delta type (Homo sapiens, UniProt Q05655); test: Binding affinity to GST-tagged PKCdelta expressed in Escherichia coli BL21(DE3) by fluorescence quenching
How it was run: (§1)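 Isolated C1B subdomain made in E. coli as GST fusion, purified on glutathione-Sepharose, GST removed by thrombin, then ammonium sulfate precipitation and Superdex 75 gel filtration. Excitation 280 nm, intrinsic emission at 350 nm as (F0-F)/F, Hill fit gives EC50.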

[2] = target: Protein kinase C theta type (Homo sapiens, UniProt Q04759); test: Binding affinity to GST-tagged PKCtheta expressed in Escherichia coli BL21(DE3) by fluorescence quenching; how it was run: as §1
Sequence of Protein kinase C theta type (Q04759 whole entry): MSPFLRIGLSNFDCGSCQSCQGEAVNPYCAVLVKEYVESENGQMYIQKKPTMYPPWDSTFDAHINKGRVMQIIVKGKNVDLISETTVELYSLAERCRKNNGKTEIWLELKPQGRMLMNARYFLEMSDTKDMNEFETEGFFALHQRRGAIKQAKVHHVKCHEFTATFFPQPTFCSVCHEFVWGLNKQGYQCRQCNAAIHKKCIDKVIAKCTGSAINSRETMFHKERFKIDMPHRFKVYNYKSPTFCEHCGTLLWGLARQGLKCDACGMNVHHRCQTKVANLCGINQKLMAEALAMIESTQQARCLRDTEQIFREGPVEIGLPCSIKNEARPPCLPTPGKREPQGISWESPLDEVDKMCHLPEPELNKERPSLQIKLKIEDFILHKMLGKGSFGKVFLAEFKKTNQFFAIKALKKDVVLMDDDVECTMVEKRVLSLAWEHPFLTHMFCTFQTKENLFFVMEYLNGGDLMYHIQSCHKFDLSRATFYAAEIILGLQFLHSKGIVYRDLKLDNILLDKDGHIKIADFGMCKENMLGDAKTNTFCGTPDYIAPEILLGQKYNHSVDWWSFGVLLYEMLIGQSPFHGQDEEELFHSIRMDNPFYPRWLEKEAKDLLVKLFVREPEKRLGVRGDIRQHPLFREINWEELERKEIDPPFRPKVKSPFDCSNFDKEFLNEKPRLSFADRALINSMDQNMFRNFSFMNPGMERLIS

[3] = target: T1, Protein kinase C epsilon type (Homo sapiens, UniProt Q02156); test: Binding affinity to GST-tagged PKCepsilon expressed in Escherichia coli BL21(DE3) by fluorescence quenching; how it was run: as §1
T1 sequence (Q02156 whole entry): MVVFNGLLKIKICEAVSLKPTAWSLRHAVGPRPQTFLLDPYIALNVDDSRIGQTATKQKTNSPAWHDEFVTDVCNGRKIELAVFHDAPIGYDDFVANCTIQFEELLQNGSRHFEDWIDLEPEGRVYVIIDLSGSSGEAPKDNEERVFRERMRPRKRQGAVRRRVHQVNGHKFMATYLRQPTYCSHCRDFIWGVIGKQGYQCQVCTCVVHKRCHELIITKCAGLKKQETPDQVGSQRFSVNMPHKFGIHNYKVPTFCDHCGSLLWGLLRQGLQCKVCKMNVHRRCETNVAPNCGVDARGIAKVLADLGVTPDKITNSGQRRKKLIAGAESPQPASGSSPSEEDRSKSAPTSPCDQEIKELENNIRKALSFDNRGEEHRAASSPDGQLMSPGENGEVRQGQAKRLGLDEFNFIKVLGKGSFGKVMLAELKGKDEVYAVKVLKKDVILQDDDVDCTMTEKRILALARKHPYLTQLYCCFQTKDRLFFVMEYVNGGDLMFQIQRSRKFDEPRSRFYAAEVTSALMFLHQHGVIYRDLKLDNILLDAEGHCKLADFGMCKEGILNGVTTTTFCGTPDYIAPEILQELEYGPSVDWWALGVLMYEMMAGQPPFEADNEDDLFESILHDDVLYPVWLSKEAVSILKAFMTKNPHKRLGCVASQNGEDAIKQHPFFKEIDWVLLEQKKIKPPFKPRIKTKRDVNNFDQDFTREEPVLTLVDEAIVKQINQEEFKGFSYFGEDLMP

Sequence of Protein kinase C delta type (Q05655 whole entry, the tested form may be a part): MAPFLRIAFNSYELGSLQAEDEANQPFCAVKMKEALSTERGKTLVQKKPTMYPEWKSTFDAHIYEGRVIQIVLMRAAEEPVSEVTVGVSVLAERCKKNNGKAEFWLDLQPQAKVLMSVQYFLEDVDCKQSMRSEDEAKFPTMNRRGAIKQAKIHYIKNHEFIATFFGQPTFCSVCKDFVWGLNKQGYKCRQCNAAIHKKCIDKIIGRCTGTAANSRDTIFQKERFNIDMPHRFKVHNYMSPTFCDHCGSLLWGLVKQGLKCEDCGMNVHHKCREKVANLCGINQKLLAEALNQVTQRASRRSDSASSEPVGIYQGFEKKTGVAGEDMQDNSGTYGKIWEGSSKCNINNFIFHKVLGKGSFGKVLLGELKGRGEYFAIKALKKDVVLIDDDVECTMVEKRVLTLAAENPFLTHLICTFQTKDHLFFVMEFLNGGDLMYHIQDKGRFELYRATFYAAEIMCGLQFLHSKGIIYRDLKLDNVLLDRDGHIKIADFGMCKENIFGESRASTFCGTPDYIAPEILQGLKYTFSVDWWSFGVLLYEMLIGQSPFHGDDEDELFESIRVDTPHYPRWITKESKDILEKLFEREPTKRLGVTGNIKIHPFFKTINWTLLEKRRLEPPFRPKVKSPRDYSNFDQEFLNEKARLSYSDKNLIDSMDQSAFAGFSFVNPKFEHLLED

| Structure (SMILES) | EC50 [1] [µM] | EC50 [2] [µM] | EC50 [3] [µM] |
| --- | --- | --- | --- |
| O=C(/C=C(O)/C=C/c1ccc(O)c(O)c1)/C=C/c1ccc(O)c(O)c1 | 12.5 | 6.57 | 11.1 |
| CCCCCCCC(=O)OC[C@H](CO)OC(=O)CCCCCCC |  | 5.24 |  |
| CCCCCCCCCCCCCCCCOc1ccc(/C=C/C(O)=C/C(=O)/C=C/c2ccc(O)c(OC)c2)cc1OC | 8.98 | 5.95 | 10.6 |
| CCCCCCCC/C=C\CCCCCCCC(=O)OC[C@H](CO)OC(=O)CCCCCCC/C=C\CCCCCCCC | 7.49 | 8.67 | 14.3 |
| CCCCCCCCOc1ccc(/C=C/C(O)=C/C(=O)/C=C/c2ccc(O)c(OC)c2)cc1OC | 8.69 | 4 | 9.79 |
| COc1cc(/C=C/C(=O)CC(=O)/C=C/c2ccc(O)c(OC)c2)ccc1O [CURCUMIN] | 10.7 | 11.1 | 8.81 |
| CCCCCCCCCCCCCC(=O)O[C@@H]1[C@@H](C)[C@@]2(O)[C@@H](C=C(CO)C[C@]3(O)C(=O)C(C)=C[C@@H]23)[C@@H]2C(C)(C)[C@]12OC(C)=O [PHORBOL MYRISTATE ACETATE] | 5.17 | 3.19 | 5.56 |
